This is an account of results in ChEMBL document CHEMBL1125423, “Potent and systemically active aminopeptidase N inhibitors designed from active-site investigation” (J Med Chem, 1992).

Test [1] has as its target T1, Aminopeptidase N (Sus scrofa, UniProt P15145).
T1 sequence (P15145 whole entry): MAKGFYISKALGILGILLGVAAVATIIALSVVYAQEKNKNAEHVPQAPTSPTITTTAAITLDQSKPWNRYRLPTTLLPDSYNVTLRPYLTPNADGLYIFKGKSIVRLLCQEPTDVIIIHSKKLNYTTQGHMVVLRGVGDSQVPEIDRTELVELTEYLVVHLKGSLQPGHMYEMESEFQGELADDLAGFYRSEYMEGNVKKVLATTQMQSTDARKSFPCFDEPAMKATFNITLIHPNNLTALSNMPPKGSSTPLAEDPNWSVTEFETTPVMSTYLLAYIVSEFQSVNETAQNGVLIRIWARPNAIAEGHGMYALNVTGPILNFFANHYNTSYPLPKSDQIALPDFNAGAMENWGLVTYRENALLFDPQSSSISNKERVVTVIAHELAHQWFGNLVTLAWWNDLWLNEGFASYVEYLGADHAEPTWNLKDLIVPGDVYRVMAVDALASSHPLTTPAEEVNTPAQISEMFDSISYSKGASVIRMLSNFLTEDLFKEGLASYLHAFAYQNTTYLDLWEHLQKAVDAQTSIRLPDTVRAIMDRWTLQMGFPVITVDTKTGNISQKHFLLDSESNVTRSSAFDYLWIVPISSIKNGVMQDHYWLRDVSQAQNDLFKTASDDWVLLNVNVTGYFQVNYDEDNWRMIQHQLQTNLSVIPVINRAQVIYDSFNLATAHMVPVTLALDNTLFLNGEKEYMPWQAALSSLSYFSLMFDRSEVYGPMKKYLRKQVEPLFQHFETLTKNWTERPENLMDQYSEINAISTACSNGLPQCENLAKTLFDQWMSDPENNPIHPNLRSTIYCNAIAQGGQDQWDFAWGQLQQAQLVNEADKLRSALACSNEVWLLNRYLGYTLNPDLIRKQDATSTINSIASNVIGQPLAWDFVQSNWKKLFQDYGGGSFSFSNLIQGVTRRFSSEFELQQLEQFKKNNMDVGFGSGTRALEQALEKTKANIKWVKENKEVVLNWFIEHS
Description: Inhibition of [3H]Leu-enkephalin binding to Aminopeptidase N from hog kidney. In a few lines: (§1)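 Hog kidney APN preincubated 15 min at 25 °C with rising inhibitor concentrations in 50 mM Tris-HCl pH 7.4; thiols supplied as disulfides reduced in situ with 100 equiv DTT. [3H]Tyr1-Leu5-enkephalin added at 10 nM final (Km 50 μM); reaction stopped after 15 min with HCl. Released [3H]Tyr separated on polystyrene beads; IC50 determined.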

The test system of test [2] is Mus musculus. Description: Compound (20 mg/kg) was tested for antinociceptive responses induced in hot plate test in mice after an iv dose of acetorphan 10 mg/kg. The test is classed as functional. The essentials:
(§2)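 Male Swiss mice (20–22 g); agents given iv under disulfide form together with acetorphan 10 mg/kg, in ethanol 10%/cremophor EL 10%/water 80% at 0.1 mL per 10 g; vehicle-injected controls. Jump latency read on hot plate at 55 ± 0.5 °C 15 min after injection, cut-off 240 s. % analgesia = (test − control latency)/(cut-off − control latency) × 100; ANOVA then Dunnett's t test.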
On the technique in general: Thermal pain tests record how soon the animal reacts.

The test system of test [3] is Mus musculus. The test can be described thus: Compound (40 mg/kg) was tested for antinociceptive responses induced in hot plate test in mice after an iv dose of acetorphan 10 mg/kg. The test is classed as functional. The essentials: as §2
The subject of test [4] is Mus musculus. Description: Compound (10 mg/kg) was tested for antinociceptive responses induced in hot plate test in mice after an iv dose of acetorphan 10 mg/kg. Type of test: functional. In a few lines: as §2
Test [5] relates to Mus musculus. Description: Compound( 5 mg/kg) was tested for antinociceptive responses induced in hot plate test in mice after an iv dose of acetorphan 10 mg/kg. Type of test: functional. In a few lines: as §2
The target in test [6] is T1, Aminopeptidase N. The test can be described thus: Compound was tested for inhibitory potency against aminopeptidase N from hog kidney, using [3H]Leu-enkephalin as substrate. In a few lines:
as §1

Test [7] concerns Mus musculus. The test can be described thus: Compound( 5 mg/kg) was tested for antinociceptive responses induced in hot plate test in mice(% analgesia) after an iv dose of acetorphan 10 mg/kg. The test is classed as functional. In a few lines: (§3)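 Male Swiss mice (20–22 g) given compound as disulfide form iv, coadministered with acetorphan 10 mg/kg, in ethanol (10%)/cremophor EL (10%)/water (80%) vehicle, 0.1 mL per 10 g; controls got vehicle. Hot plate at 55 ± 0.5 °C 15 min later; jump latency recorded, cut-off 240 s. % analgesia = (test − control latency)/(cut-off − control latency) × 100; ANOVA then Dunnett's t test.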

The subject of test [8] is Mus musculus. The test can be described thus: Compound( 20 mg/kg) was tested for antinociceptive responses induced in hot plate test in mice after an iv dose of acetorphan 10 mg/kg. Type of test: functional. In a few lines: as §3
Test [9] deals with Mus musculus. Description: Compound( 10 mg/kg) was tested for antinociceptive responses induced in hot plate test in mice after an iv dose of acetorphan 10 mg/kg. The test is classed as functional. The essentials: as §3

`CC(C)(C)SCC(N)CS` (centres undefined) had an IC50 in [1] of 40 nM.
As for `CC(C)CC(N)CS` (centres undefined), the Jump latency time in test [2] is given as 225.6 s; in test [3], 240 s. Moreover, the IC50 in test [1] was found to be 22 nM.
`CNC(CS)CC(C)C` (centres undefined) showed an IC50 in test [1] of 4000 nM.
On the same count and under the same terms, the figure for `SCC(Cc1ccccc1)NCc1ccccc1` (centres undefined) is 160000 nM.
Consider `C[S+]([O-])CCC(N)CS` (centres undefined), for which the Jump latency time stood at 240 s in [2], 236 s in test [4] and 216.9 s in [5].
The corresponding values for `CSCCC(N)CS` (centres undefined) are 240 s, 225.4 s and 200.8 s.
Turning to `NC(CS)Cc1ccc2ccccc2c1` (centres undefined), the Jump latency time is on record as 106.6 s in [2] and 132.8 s in [3]. The IC50 in [1] is 130 nM.
For `NC(CS)CSCc1ccccc1` (centres undefined), the Jump latency time came out at 232.2 s in test [2] and 233.6 s in test [3]. In addition, the IC50 in [1] is 90 nM.
The like results for `NC(CS)COCc1ccccc1` (centres undefined) were, in that order, 166.5 s, 229.4 s and 56 nM.
The molecule `NC(CSCc1ccccc1)Cc1ccccc1` (centres undefined) showed an IC50 in test [1] of 80000 nM.
In turn, `NC(CS)c1ccccc1` (centres undefined) had an IC50 in test [6] of 25 nM.
`NC(CS)Cc1ccc(O)cc1` (centres undefined): the Jump latency time turned out to be 119 s in [2], 166.4 s in test [3] and 112.9 s in test [5]. The same molecule gave an IC50 in [6] of 45 nM.
With `NC(CS)CC1CCCCC1` (centres undefined), the midpoint of inhibition in test [6], the IC50, lay at 45 nM.
In turn, `NC(Cc1ccccc1)CP(=O)(O)O` (centres undefined) showed an IC50 in test [1] of 500000 nM.
As for `NC(CC(=O)O)Cc1ccccc1` (centres undefined), the IC50 in [6] came out at 800000 nM.
Consider `NC(CS)Cc1ccccc1` (centres undefined), for which, in test [7], it took a dose of 12 mg/kg to reach the 50% effect level (ED50). Further, the Jump latency time in [5] was found to be 90 s; in test [8], 204.2 s; in test [9], 147.9 s.

The term IC50 denotes the concentration needed to halve the response being measured. Higher therefore signals a need for much substance. The term ED50 denotes the midpoint of the dose-response relation. Low readings indicate greater potency, high ones weaker potency.
